According to ChEMBL document CHEMBL1128580, “Synthesis and antibacterial activity of some novel 1-substituted 1,4-dihydro-4-oxo-7-pyridinyl-3-quinolinecarboxylic acids. Potent antistaphylococcal agents” (1995):
In brackets after ≈: the same amount, converted by molar mass.

Experiments:
Assay type in all cases: functional
[1] = test system: Bacteroides fragilis; experiment: Minimum Inhibitory concentration measured against Bacteroides fragilis ATCC 25285
In short: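 Anaerobic broth microdilution. Grown in brain heart infusion broth with 5 µg/mL hemin and 0.5 µg/mL vitamin K for 48 h at 37 °C under 5% CO₂, 10% H₂, 85% N₂. Adjusted to absorbance 0.1 at 650 nm and diluted 1:10. Final 10⁵ cells/mL; plates incubated anaerobically for 48 h at 37 °C.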

[2] = test system: Pseudomonas aeruginosa; experiment: Minimum Inhibitory concentration measured against Pseudomonas aeruginosa ATCC 27853
In short: (§1)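 Broth microdilution on cultures kept as frozen stock, grown in Mueller Hinton II medium for 18–24 h at 37 °C. Suspension adjusted to absorbance 0.1 at 650 nm and diluted 1:10 in medium to give the inoculum. Final density 10⁵ cells/mL; plates incubated 24 h at 37 °C.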

[3] = test system: Enterococcus faecalis; experiment: Minimum Inhibitory concentration measured against Streptococcus faecalis ATCC 29212; in short: as §1
[4] = test system: Streptococcus pyogenes; experiment: Minimum Inhibitory concentration measured against Streptococcus pyogenes ATCC 6301
In short: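 ATCC 6301 was grown in brain heart infusion broth with 10% heat-inactivated horse serum for 18–24 h at 37 °C. Suspension brought to absorbance 0.1 at 650 nm, then diluted 1:10 in the same medium. Broth microdilution at a final 10⁵ cells/mL, incubated 24 h at 37 °C.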

[5] = test system: Escherichia coli; experiment: Minimum Inhibitory concentration measured against Escherichia coli ATCC 1-25922; in short: as §1
[6] = test system: Staphylococcus aureus; experiment: Minimum Inhibitory concentration measured against Staphylococcus aureus ATCC 29213; in short: as §1

SMILES | MIC [1] [µg/mL] | MIC [2] [µg/mL] | MIC [3] [µg/mL] | MIC [4] [µg/mL] | MIC [5] [µg/mL] | MIC [6] [µg/mL]
CCc1cc(-c2cc3c(cc2F)c(=O)c(C(=O)O)cn3C2CC2)ccn1 | 1 (≈ 2.84 µM) | 4 (≈ 11.4 µM) | 0.25 (≈ 0.709 µM) | 0.25 (≈ 0.709 µM) | 0.125 (≈ 0.355 µM) | 0.03 (≈ 0.0851 µM)
CNn1cc(C(=O)O)c(=O)c2cc(F)c(-c3cc(C)nc(C)c3)cc21 | > 4 | > 4 | 0.5 (≈ 1.46 µM) | 1 (≈ 2.93 µM) | 0.25 (≈ 0.732 µM) | 0.06 (≈ 0.176 µM)
COCc1cc(-c2cc3c(cc2F)c(=O)c(C(=O)O)cn3C2CC2)cc(C)n1 | 1 (≈ 2.62 µM) | 8 (≈ 20.9 µM) | 0.125 (≈ 0.327 µM) | 0.125 (≈ 0.327 µM) | 0.25 (≈ 0.654 µM) | 0.03 (≈ 0.0785 µM)
O=C(O)c1cn(C2CC2)c2cc(N3CCNCC3)c(F)cc2c1=O [CIPROFLOXACIN] | 2 (≈ 6.04 µM) | – | 0.5 (≈ 1.51 µM) | 0.25 (≈ 0.754 µM) | – | 0.25 (≈ 0.754 µM)
Cc1cc(-c2cc3c(cc2F)c(=O)c(C(=O)O)cn3C2CC2)cc(CO)n1 | 1 (≈ 2.71 µM) | 4 (≈ 10.9 µM) | 0.125 (≈ 0.339 µM) | 0.06 (≈ 0.163 µM) | 0.06 (≈ 0.163 µM) | 0.03 (≈ 0.0814 µM)
Cc1cc(-c2cc3c(cc2F)c(=O)c(C(=O)O)cn3C2CC2)cc(C)n1 | 0.5 (≈ 1.42 µM) | 2 (≈ 5.68 µM) | 0.06 (≈ 0.17 µM) | 0.03 (≈ 0.0851 µM) | 0.03 (≈ 0.0851 µM) | 0.008 (≈ 0.0227 µM)
Cc1cc(-c2cc3c(cc2F)c(=O)c(C(=O)O)cn3C2CC2)c(C)c(C)n1 | 4 (≈ 10.9 µM) | 8 (≈ 21.8 µM) | 0.5 (≈ 1.36 µM) | 0.25 (≈ 0.682 µM) | 0.125 (≈ 0.341 µM) | 0.06 (≈ 0.164 µM)
Cc1cc(-c2ccc3c(=O)c(C(=O)O)cn(C4CC4)c3c2F)cc(C)n1 | – | – | – | – | 0.06 (≈ 0.17 µM) | 0.008 (≈ 0.0227 µM)
Cc1ccc(-c2cc3c(cc2F)c(=O)c(C(=O)O)cn3C2CC2)cn1 | 0.25 (≈ 0.739 µM) | 2 (≈ 5.91 µM) | 0.25 (≈ 0.739 µM) | 0.25 (≈ 0.739 µM) | 0.03 (≈ 0.0887 µM) | 0.03 (≈ 0.0887 µM)
O=C(O)c1cn(C2CC2)c2cc(-c3ccncc3)c(F)cc2c1=O | 1 (≈ 3.08 µM) | 2 (≈ 6.17 µM) | 0.5 (≈ 1.54 µM) | 0.25 (≈ 0.771 µM) | 0.03 (≈ 0.0925 µM) | 0.06 (≈ 0.185 µM)
Cc1cc(-c2ccc3c(=O)c(C(=O)O)cn(C4CC4)c3c2)cc(C)n1 | > 4 | > 4 | 0.5 (≈ 1.5 µM) | 0.5 (≈ 1.5 µM) | 0.25 (≈ 0.748 µM) | 0.06 (≈ 0.179 µM)
O=C(O)c1cn(C2CC2)c2cc(-c3cccnc3)c(F)cc2c1=O | 0.5 (≈ 1.54 µM) | 1 (≈ 3.08 µM) | 0.25 (≈ 0.771 µM) | 0.125 (≈ 0.385 µM) | 0.008 (≈ 0.0247 µM) | 0.016 (≈ 0.0493 µM)
CCNCc1cc(-c2cc3c(cc2F)c(=O)c(C(=O)O)cn3C2CC2)cc(C)n1 | 8 (≈ 20.2 µM) | 8 (≈ 20.2 µM) | 2 (≈ 5.06 µM) | 0.5 (≈ 1.26 µM) | 0.06 (≈ 0.152 µM) | 0.5 (≈ 1.26 µM)
CCn1cc(C(=O)O)c(=O)c2ccc(-c3cc(C)nc(C)c3)cc21 [DIMETHYLROSOXACIN] | 16 (≈ 49.6 µM) | 2 (≈ 6.2 µM) | 1 (≈ 3.1 µM) | 32 (≈ 99.3 µM) | 0.25 (≈ 0.776 µM) | 0.25 (≈ 0.776 µM)
CCn1cc(C(=O)O)c(=O)c2cc(F)c(N3CCNCC3)cc21 [NORFLOXACIN] | 8 (≈ 25.1 µM) | 2 (≈ 6.26 µM) | 4 (≈ 12.5 µM) | 4 (≈ 12.5 µM) | 0.125 (≈ 0.391 µM) | 2 (≈ 6.26 µM)
CCn1cc(C(=O)O)c(=O)c2ccc(-c3ccncc3)cc21 [ROSOXACIN] | 8 (≈ 27.2 µM) | 16 (≈ 54.4 µM) | 16 (≈ 54.4 µM) | 16 (≈ 54.4 µM) | 0.125 (≈ 0.425 µM) | 0.5 (≈ 1.7 µM)
Cc1cncc(-c2cc3c(cc2F)c(=O)c(C(=O)O)cn3C2CC2)c1 | 0.25 (≈ 0.739 µM) | 2 (≈ 5.91 µM) | 0.125 (≈ 0.369 µM) | 0.06 (≈ 0.177 µM) | 0.06 (≈ 0.177 µM) | 0.016 (≈ 0.0473 µM)
Cc1cc(-c2cc3c(cc2F)c(=O)c(C(=O)O)cn3C(C)(C)C)cc(C)n1 | 1 (≈ 2.71 µM) | > 4 | 0.25 (≈ 0.679 µM) | 0.125 (≈ 0.339 µM) | 0.25 (≈ 0.679 µM) | 0.03 (≈ 0.0814 µM)
Cc1ccc(-c2cc3c(cc2F)c(=O)c(C(=O)O)cn3C2CC2)c(C)n1 | 4 (≈ 11.4 µM) | > 16 | 4 (≈ 11.4 µM) | 8 (≈ 22.7 µM) | 0.5 (≈ 1.42 µM) | 1 (≈ 2.84 µM)
Cc1cc(-c2cc3c(cc2F)c(=O)c(C(=O)O)cn3-c2ccc(F)cc2)cc(C)n1 | 1 (≈ 2.46 µM) | 4 (≈ 9.84 µM) | 1 (≈ 2.46 µM) | 1 (≈ 2.46 µM) | 0.125 (≈ 0.308 µM) | 0.125 (≈ 0.308 µM)
CNCc1cc(-c2cc3c(cc2F)c(=O)c(C(=O)O)cn3C2CC2)cc(C)n1 | 2 (≈ 5.24 µM) | 1 (≈ 2.62 µM) | 0.2 (≈ 0.524 µM) | 0.25 (≈ 0.655 µM) | 0.016 (≈ 0.0419 µM) | 0.125 (≈ 0.328 µM)
Cc1cc(-c2c(F)cc3c(=O)c(C(=O)O)cn(C4CC4)c3c2F)cc(C)n1 [WIN-57294] | 0.125 (≈ 0.338 µM) | 4 (≈ 10.8 µM) | 0.06 (≈ 0.162 µM) | 0.016 (≈ 0.0432 µM) | 0.06 (≈ 0.162 µM) | 0.008 (≈ 0.0216 µM)
Cc1cc(-c2c(F)c(F)c3c(=O)c(C(=O)O)cn(C4CC4)c3c2F)cc(C)n1 | 0.5 (≈ 1.29 µM) | 8 (≈ 20.6 µM) | 0.06 (≈ 0.155 µM) | 0.03 (≈ 0.0773 µM) | 0.13 (≈ 0.335 µM) | 0.008 (≈ 0.0206 µM)
CCn1cc(C(=O)O)c(=O)c2cc(F)c(-c3cc(C)nc(C)c3)cc21 | 2 (≈ 5.88 µM) | 4 (≈ 11.8 µM) | 0.25 (≈ 0.735 µM) | 0.25 (≈ 0.735 µM) | 0.06 (≈ 0.176 µM) | 0.03 (≈ 0.0881 µM)
Cc1cc(-c2nc3c(cc2F)c(=O)c(C(=O)O)cn3C2CC2)cc(C)n1 | 2 (≈ 5.66 µM) | 8 (≈ 22.6 µM) | 0.125 (≈ 0.354 µM) | 0.25 (≈ 0.708 µM) | 0.125 (≈ 0.354 µM) | 0.03 (≈ 0.0849 µM)
Cc1cc(-c2cc3c(cc2F)c(=O)c(C(=O)O)cn3C2CC2)ccn1 | 0.5 (≈ 1.48 µM) | 2 (≈ 5.91 µM) | 0.06 (≈ 0.177 µM) | 0.06 (≈ 0.177 µM) | 0.03 (≈ 0.0887 µM) | 0.016 (≈ 0.0473 µM)
Cc1cc(-c2cc3c(cc2F)c(=O)c(C(=O)O)cn3C2CC2)cc(CN(C)C)n1 | 2 (≈ 5.06 µM) | 8 (≈ 20.2 µM) | 0.5 (≈ 1.26 µM) | 0.5 (≈ 1.26 µM) | 0.06 (≈ 0.152 µM) | 0.06 (≈ 0.152 µM)
CCn1cc(C(=O)O)c(=O)c2cc(F)c(-c3ccncc3)cc21 | 16 (≈ 51.2 µM) | 2 (≈ 6.4 µM) | 1 (≈ 3.2 µM) | 2 (≈ 6.4 µM) | 0.125 (≈ 0.4 µM) | 0.25 (≈ 0.801 µM)
